Experimental data as given in ChEMBL document CHEMBL1811883, “The combination of 4-anilinoquinazoline and cinnamic acid: a novel mode of binding to the epidermal growth factor receptor tyrosine kinase” (Bioorg Med Chem, 2011).
In brackets after ≈: the same amount, converted by molar mass.

Assays:
[1] = system: A549; experiment: Antiproliferative activity against human A549 cells after 48 hrs by MTT assay; format: functional, cell-based; conditions: A549, 48 h
Method in brief: (§1)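 Cells exposed to compound at final concentrations from 0.01 to 100 (µg/mL per text) for 48 h. MTT (5 mg/mL in PBS) added for 6 h, then 10% SDS in 0.01 N HCl for a further 4 h at 37 °C. Absorbance read at 570 nm; survival expressed relative to untreated cells.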

[2] = target: Epidermal growth factor receptor (Homo sapiens, UniProt P00533); experiment: Inhibition of recombinant EGFR expressed in baculovirus infected Sf9 cells after 1 hr by DELFIA/time-resolved fluorimetry assay
Sequence of Epidermal growth factor receptor (P00533 whole entry): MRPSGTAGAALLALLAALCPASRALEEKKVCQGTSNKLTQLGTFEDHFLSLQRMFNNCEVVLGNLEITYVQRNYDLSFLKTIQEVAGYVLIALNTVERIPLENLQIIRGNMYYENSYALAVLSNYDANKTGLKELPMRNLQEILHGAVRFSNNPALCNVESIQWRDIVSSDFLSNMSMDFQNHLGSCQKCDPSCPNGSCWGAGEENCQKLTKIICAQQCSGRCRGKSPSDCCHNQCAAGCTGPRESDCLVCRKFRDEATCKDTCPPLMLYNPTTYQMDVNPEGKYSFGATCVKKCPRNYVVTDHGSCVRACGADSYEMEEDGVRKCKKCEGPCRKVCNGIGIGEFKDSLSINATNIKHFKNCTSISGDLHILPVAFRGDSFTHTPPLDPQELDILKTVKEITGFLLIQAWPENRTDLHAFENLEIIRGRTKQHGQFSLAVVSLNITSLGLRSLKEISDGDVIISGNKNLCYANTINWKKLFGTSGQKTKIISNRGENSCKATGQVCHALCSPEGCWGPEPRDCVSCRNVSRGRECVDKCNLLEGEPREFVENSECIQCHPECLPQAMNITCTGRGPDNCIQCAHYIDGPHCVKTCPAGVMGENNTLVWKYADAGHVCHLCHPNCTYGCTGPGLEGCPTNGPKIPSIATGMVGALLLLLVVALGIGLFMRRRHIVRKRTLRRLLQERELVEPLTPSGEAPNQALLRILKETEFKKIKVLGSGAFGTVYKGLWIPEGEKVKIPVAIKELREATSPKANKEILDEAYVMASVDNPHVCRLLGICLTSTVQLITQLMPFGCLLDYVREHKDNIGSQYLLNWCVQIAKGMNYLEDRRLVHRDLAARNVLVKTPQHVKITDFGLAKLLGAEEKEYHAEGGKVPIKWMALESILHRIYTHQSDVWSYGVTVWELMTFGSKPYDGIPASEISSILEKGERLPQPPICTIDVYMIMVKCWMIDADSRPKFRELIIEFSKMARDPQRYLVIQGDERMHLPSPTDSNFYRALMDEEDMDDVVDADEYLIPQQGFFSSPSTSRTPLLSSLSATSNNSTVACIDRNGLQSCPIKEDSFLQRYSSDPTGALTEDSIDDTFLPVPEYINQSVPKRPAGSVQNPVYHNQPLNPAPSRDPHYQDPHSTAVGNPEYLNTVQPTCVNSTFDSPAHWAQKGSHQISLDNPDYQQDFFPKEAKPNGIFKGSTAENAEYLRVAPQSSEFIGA

[3] = system: A431 (Homo sapiens); experiment: Antiproliferative activity against human A431 cells expressing EGFR assessed as inhibition of basal cell growth after 48 hrs by MTT assay; conditions: A431, 48 h
[4] = system: B16-F10; experiment: Antiproliferative activity against mouse B16F10 cells assessed as inhibition of serum-stimulated cell growth after 48 hrs by MTT assay; format: functional, cell-based; conditions: B16-F10, 48 h; method in brief: as §1

Compound | IC50 [1] [µg/mL] | IC50 [2] [µM] | IC50 [3] [µM] | IC50 [4] [µg/mL]
O=C(/C=C/c1ccc([N+](=O)[O-])cc1)Nc1ccc2ncnc(Nc3cccc(Br)c3)c2c1 | 1.85 (≈ 3.77 µM) | 5.16 | 1.34 | 0.981 (≈ 2 µM)
COc1ccccc1/C=C/C(=O)Nc1ccc2ncnc(Nc3cccc(Br)c3)c2c1 | 3.55 (≈ 7.47 µM) | 7.71 | – | 1.28 (≈ 2.69 µM)
O=C(/C=C/c1ccc(Br)cc1)Nc1ccc2ncnc(Nc3cccc(Br)c3)c2c1 | 15.3 (≈ 29.2 µM) | – | – | 10.7 (≈ 20.3 µM)
Nc1ccc2ncnc(Nc3cccc(Br)c3)c2c1 | – | – | 42 | –
COc1cccc(/C=C/C(=O)Nc2ccc3ncnc(Nc4cccc(Cl)c4)c3c2)c1 | 2.58 (≈ 5.99 µM) | 6.63 | – | 1.05 (≈ 2.44 µM)
O=C(/C=C/c1ccccc1)Nc1ccc2ncnc(Nc3cccc(Cl)c3)c2c1 | 1.58 (≈ 3.94 µM) | 3.61 | – | 0.68 (≈ 1.7 µM)
O=C(/C=C/c1cccc2ccccc12)Nc1ccc2ncnc(Nc3cccc(Cl)c3)c2c1 | 1.49 (≈ 3.3 µM) | 2.81 | – | 0.671 (≈ 1.49 µM)
O=C(/C=C/c1ccc(Br)cc1)Nc1ccc2ncnc(Nc3cccc(Cl)c3)c2c1 | 1.86 (≈ 3.88 µM) | 3.49 | – | 0.75 (≈ 1.56 µM)
O=C(/C=C/c1ccc(Cl)cc1)Nc1ccc2ncnc(Nc3cccc(Cl)c3)c2c1 | 12.4 (≈ 28.6 µM) | – | – | 9.97 (≈ 22.9 µM)
O=C(/C=C/c1ccccc1Br)Nc1ccc2ncnc(Nc3cccc(Cl)c3)c2c1 | 5.63 (≈ 11.7 µM) | – | – | 1.65 (≈ 3.44 µM)
O=C(/C=C/c1ccc([N+](=O)[O-])cc1)Nc1ccc2ncnc(Nc3cccc(Cl)c3)c2c1 | 5.26 (≈ 11.8 µM) | 3.45 | 2.13 | 2.05 (≈ 4.6 µM)
Cc1ccc(/C=C/C(=O)Nc2ccc3ncnc(Nc4cccc(Br)c4)c3c2)cc1 | 3.01 (≈ 6.55 µM) | – | – | 1.39 (≈ 3.03 µM)

Second part, the compound after the results:

IC50 [1] [µg/mL] | IC50 [2] [µM] | IC50 [3] [µM] | IC50 [4] [µg/mL] | Compound
0.92 (≈ 1.88 µM) | 1.02 | 0.98 | 0.338 (≈ 0.689 µM) | O=C(/C=C/c1ccccc1[N+](=O)[O-])Nc1ccc2ncnc(Nc3cccc(Br)c3)c2c1
2.38 (≈ 4.54 µM) | 4.28 | – | 0.92 (≈ 1.76 µM) | O=C(/C=C/c1ccccc1Br)Nc1ccc2ncnc(Nc3cccc(Br)c3)c2c1
6.63 (≈ 13.8 µM) | – | – | 2 (≈ 4.17 µM) | O=C(/C=C/c1ccccc1Cl)Nc1ccc2ncnc(Nc3cccc(Br)c3)c2c1
3.96 (≈ 8.89 µM) | – | – | 1.45 (≈ 3.26 µM) | O=C(/C=C/c1ccccc1)Nc1ccc2ncnc(Nc3cccc(Br)c3)c2c1
– | 0.19 | 0.49 | – | O=C(/C=C/c1cccc([N+](=O)[O-])c1)Nc1ccc2ncnc(Nc3cccc(Cl)c3)c2c1
– | – | – | 0.02 (≈ 0.0508 µM) | C#Cc1cccc(Nc2ncnc3cc(OCCOC)c(OCCOC)cc23)c1 [ERLOTINIB]
– | – | 47 | – | Nc1ccc2ncnc(Nc3cccc(Cl)c3)c2c1
4.66 (≈ 10.3 µM) | – | – | 2.51 (≈ 5.56 µM) | O=C(/C=C/c1cccs1)Nc1ccc2ncnc(Nc3cccc(Br)c3)c2c1
6.03 (≈ 14.5 µM) | – | – | 2.02 (≈ 4.87 µM) | Cc1ccc(/C=C/C(=O)Nc2ccc3ncnc(Nc4cccc(Cl)c4)c3c2)cc1
9.23 (≈ 22.7 µM) | – | – | 4.26 (≈ 10.5 µM) | O=C(/C=C/c1cccs1)Nc1ccc2ncnc(Nc3cccc(Cl)c3)c2c1
3.36 (≈ 7.07 µM) | 7.22 | – | 1.24 (≈ 2.61 µM) | COc1ccc(/C=C/C(=O)Nc2ccc3ncnc(Nc4cccc(Br)c4)c3c2)cc1
1.06 (≈ 2.21 µM) | 1.21 | – | 0.38 (≈ 0.792 µM) | O=C(/C=C/c1ccc(Cl)cc1)Nc1ccc2ncnc(Nc3cccc(Br)c3)c2c1
2.05 (≈ 4.31 µM) | 6.02 | – | 0.87 (≈ 1.83 µM) | COc1cccc(/C=C/C(=O)Nc2ccc3ncnc(Nc4cccc(Br)c4)c3c2)c1
4.58 (≈ 10.5 µM) | – | – | 1.74 (≈ 4 µM) | O=C(/C=C/c1ccccc1Cl)Nc1ccc2ncnc(Nc3cccc(Cl)c3)c2c1
– | 0.12 | 0.33 | – | O=C(/C=C/c1cccc([N+](=O)[O-])c1)Nc1ccc2ncnc(Nc3cccc(Br)c3)c2c1
0.78 (≈ 1.75 µM) | – | 0.75 | 0.3 (≈ 0.673 µM) | O=C(/C=C/c1ccccc1[N+](=O)[O-])Nc1ccc2ncnc(Nc3cccc(Cl)c3)c2c1
